This is an account of results in ChEMBL document CHEMBL4396897, “Potent 5-Cyano-6-phenyl-pyrimidin-Based Derivatives Targeting DCN1-UBE2M Interaction” (J Med Chem, 2019).

Each structure is given as a SMILES string. The source made the active and inactive calls. The rule behind the calls is not given here.

The target of data set [1] is T1, DCN1-like protein 1 (Homo sapiens, UniProt Q96GG9). The data set is described as follows: Binding affinity to N-terminal GST tagged recombinant human DCN1 (58 to 259 residues) expressed in Escherichia coli BL21(DE3) assessed as reduction in DCN1-FAM-labelled N-terminal acetylated UBE2M (1 to 21 residues) protein-protein interaction after 30 mins by HTRF assay. In general terms: In TR-FRET formats the signal depends on donor and acceptor labels being close together.
Target sequence in this assay (Q96GG9 whole entry, the tested form may be a part): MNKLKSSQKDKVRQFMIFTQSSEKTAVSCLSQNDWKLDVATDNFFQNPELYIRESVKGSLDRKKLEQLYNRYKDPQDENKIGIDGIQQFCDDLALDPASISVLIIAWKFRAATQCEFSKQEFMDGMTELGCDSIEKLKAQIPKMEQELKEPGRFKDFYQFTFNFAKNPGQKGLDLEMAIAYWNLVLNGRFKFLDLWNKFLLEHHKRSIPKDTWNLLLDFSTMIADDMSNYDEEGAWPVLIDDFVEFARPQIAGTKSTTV

Data set [2] is described as follows: Aqueous solubility of compound in pH 7.4 PBS sonicated for 30 mins followed by 24 hrs incubation under shaking condition by UV-Vis spectroscopy. In kind it is physicochemical. Conditions: buffer, pH 7.4, 24 h. In short, it runs like this:
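Compound powder added to phosphate buffer (PBS, pH 7.4) until a suspension formed. Sonicated 30 min in a water bath, then shaken 24 h at room temperature to reach equilibrium. Centrifuged, supernatant filtered through a 0.45µm membrane, and filtrate measured by UV spectroscopy against a PBS control.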

A further data set concerns the target DCN1-like protein 2 (Homo sapiens, UniProt Q6PH85). In words: Binding affinity to N-terminal GST tagged recombinant DCN2 (unknown origin) (62 to 259 residues) expressed in Escherichia coli BL21(DE3) assessed as reduction in DCN1-FAM-labelled N-terminal acetylated UBE2M (1 to 21 residues) protein-protein interaction after 30 mins by HTRF assay. The gist of the method: (§1)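 HTRF competition: 5nM GST-tagged DCN (1-5) and 5nM AcUBE2M1-21-biotin peptide, with streptavidin-XL665 and anti-GST cryptate, in 100mM phosphate buffer pH 6.5 with 0.02% Tween-20. Cocktail pre-incubated 30min at room temperature, compound added, then 30min more. Excitation 320nm, emission 615/665nm. Ki from three independent repeats, mean ± SD.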

In another data set the target is T2, DCN1-like protein 3 (Homo sapiens, UniProt Q8IWE4).
T2 sequence (Q8IWE4 whole entry): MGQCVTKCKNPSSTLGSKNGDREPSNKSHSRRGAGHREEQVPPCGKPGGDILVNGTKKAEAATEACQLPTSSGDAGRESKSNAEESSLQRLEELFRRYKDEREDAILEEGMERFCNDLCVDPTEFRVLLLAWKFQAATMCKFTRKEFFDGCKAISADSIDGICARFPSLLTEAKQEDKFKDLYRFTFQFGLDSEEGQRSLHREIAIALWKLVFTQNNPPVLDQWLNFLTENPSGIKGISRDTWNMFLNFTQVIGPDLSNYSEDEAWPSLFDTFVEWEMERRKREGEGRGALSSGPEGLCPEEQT
In words: Binding affinity to N-terminal GST tagged recombinant DCN3 (unknown origin) (86 to 304 residues) expressed in Escherichia coli BL21(DE3) assessed as reduction in DCN1/FAM-labelled N-terminal acetylated UBE2M (1 to 21 residues) protein-protein interaction after 30 mins by HTRF assay. The gist of the method:
as §1

Data set [3] deals with PC-9. In words: Effect on NQO1 accumulation in human PC9 cells transfected with DCN1 siRNA3 by densitometric method. It is filed as functional, cell-based. The gist of the method:
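H1975 or PC9 cells seeded in 6-well plates for 16-24h, transfected with DCN1 siRNA#3 by lipofection, with or without compound, and collected three days later. Western blot for Cullin3, DCN1, NRF2, HO-1 and NQO1, with densitometry normalized to GAPDH. Three individual experiments, means ± SD.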

In a further data set the test system is TE-1. The data set is described as follows: Antiproliferative activity against human TE1 after 72 hrs by MTT assay. In kind it is functional, cell-based. In short, it runs like this: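 MTT viability assay: cells seeded at 2~5×10^3 per well, exposed to serial dilutions of compound for 72h, then MTT (5 mg/mL in PBS) added for 4h at 37°C. Formazan dissolved in DMSO and read at 490nm. IC50 reported as mean ± SD of three independent experiments.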
(In general: Tetrazolium dyes change colour on reduction, which living cells bring about.)

Data set [4] concerns NCI-H1975. In words: Antiproliferative activity against human NCI-NCI-H1975 by MTT assay. In kind it is functional, cell-based. Conditions: TDE = time-dependent effect.
Data set [5] relates to A549. The data set is described as follows: Antiproliferative activity against human A549 by MTT assay. It is filed as functional, cell-based. Conditions: TDE = time-dependent effect.
The test system of data set [6] is PC-9. In words: Inhibition of colony formation in human PC9 cells after 7 days by crystal violet staining based microscopic analysis. It is filed as functional, cell-based. In short, it runs like this:
(§2)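 H1975, PC9 and A549 cells seeded at 1×10^3 cells per well and cultured overnight, then given fresh medium with compound at 0, 0.625, 1.25, 2.5, 5 or 10μM for 7 days. Cells fixed, stained with 0.1% crystal violet and imaged by microscopy; dye then dissolved and read on a plate reader. Three experiments; means ± SD.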

Data set [7] concerns A549. The data set is described as follows: Inhibition of colony formation in human A549 cells after 7 days by crystal violet staining based microscopic analysis. In kind it is functional, cell-based. The gist of the method:
as §2

Data set [8] has as its system A549. In words: Induction of apoptosis in human A549 cells assessed as early apoptotic cells at 2.5 uM after 48 hrs by Annexin V-FITC/propidium iodide staining based flow cytometry (reference value: 3.63%). It is filed as functional. On the technique in general: A flow cytometer gives signals particle by particle.
Data set [9] concerns A549. In words: Induction of apoptosis in human A549 cells assessed as necrotic cells at 5 uM after 48 hrs by Annexin V-FITC/propidium iodide staining based flow cytometry (reference value: 0.88%). It is filed as functional.
Data set [10] has as its system A549. In words: Induction of apoptosis in human A549 cells assessed as necrotic cells at 10 uM after 48 hrs by Annexin V-FITC/propidium iodide staining based flow cytometry (reference value: 0.88%). In kind it is functional.
Data set [11] relates to A549. In words: Induction of apoptosis in human A549 cells after 48 hrs by Annexin V-FITC/propidium iodide staining based flow cytometry. In kind it is functional, cell-based.
For data set [12], the system named is PC-9. In words: Induction of apoptosis in human PC9 cells assessed as necrotic cells at 5 uM after 48 hrs by Annexin V-FITC/propidium iodide staining based flow cytometry (reference value: 1.34%). In kind it is functional. The gist of the method: (§3)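 PC9 cells seeded in 6-well plates (1~2×10^6 cells/mL), incubated overnight, then exposed to 0, 2.5, 5 or 10µM compound for 48h. Harvested cells stained with Annexin-V-FITC/PI for 30 min and analysed by flow cytometry. Three individual experiments; means ± SD.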

The subject of data set [13] is PC-9. In words: Induction of apoptosis in human PC9 cells assessed as late apoptotic cells at 10 uM after 48 hrs by Annexin V-FITC/propidium iodide staining based flow cytometry (reference value: 1.57%). It is filed as functional.
In data set [14] the test system is PC-9. The data set is described as follows: Induction of apoptosis in human PC9 cells assessed as necrotic cells at 10 uM after 48 hrs by Annexin V-FITC/propidium iodide staining based flow cytometry (reference value: 1.34%). It is filed as functional. The gist of the method:
as §3

For data set [15], the system named is NCI-H1975. The data set is described as follows: Induction of apoptosis in human NCI-NCI-H1975 cells assessed as early apoptotic cells at 2.5 uM after 48 hrs by Annexin V-FITC/propidium iodide staining based flow cytometry (reference value: 2.47%). It is filed as functional.
For data set [16], the system named is NCI-H1975. In words: Induction of apoptosis in human NCI-NCI-H1975 cells assessed as necrotic cells at 5 uM after 48 hrs by Annexin V-FITC/propidium iodide staining based flow cytometry (reference value: 0.94%). In kind it is functional.
Data set [17] deals with NCI-H1975. In words: Induction of apoptosis in human NCI-NCI-H1975 cells assessed as viable cells at 10 uM after 48 hrs by Annexin V-FITC/propidium iodide staining based flow cytometry (reference value: 96.1%). Conditions: NCI-H1975, 48 h, read-out: Activity. It is filed as functional.
The test system of data set [18] is NCI-H1975. In words: Induction of apoptosis in human NCI-NCI-H1975 cells after 48 hrs by Annexin V-FITC/propidium iodide staining based flow cytometry. In kind it is functional, cell-based.
Data set [19] addresses T1, DCN1-like protein 1.
Target sequence in this assay (Q96GG9 whole entry, looked up, the tested form may be a part): as the sequence (Q96GG9 whole entry, the tested form may be a part) above

DCN1-like protein 2, sequence (Q6PH85 whole entry, the tested form may be a part): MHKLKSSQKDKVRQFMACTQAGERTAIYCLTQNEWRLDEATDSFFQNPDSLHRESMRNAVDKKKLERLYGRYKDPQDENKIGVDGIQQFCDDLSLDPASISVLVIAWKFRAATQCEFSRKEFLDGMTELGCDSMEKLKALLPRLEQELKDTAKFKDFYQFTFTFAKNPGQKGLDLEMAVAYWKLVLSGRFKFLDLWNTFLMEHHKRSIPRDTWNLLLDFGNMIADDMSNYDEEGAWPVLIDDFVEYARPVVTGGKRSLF

The IC50 is the concentration needed to halve the response being measured. A word on the Ki: it is a dissociation constant, usually derived from enzyme kinetics or from competition with a known ligand. Broadly, the ΔTm is the shift of the melting midpoint relative to a reference. Consider `C#CCSc1nc(Sc2nccs2)c(C#N)c(-c2ccc(C)cc2)n1`, for which the 50% inhibitory concentration (IC50) at DCN1-like protein 1 [1] is 15.7 nM. Also, the inhibitory constant (Ki) on DCN1-like protein 1 [1] came to 13.7 nM; on DCN1-like protein 2, 66.2 nM; on DCN1-like protein 3 it was 592 nM. Besides, the solubility result in [2] is on record as “Soluble”. For the same molecule, the result in the data set on PC-9 [3] was inactive. In the data set with TE-1, the outcome was Active. Moreover, the Activity result in the data set with NCI-H1975 [4] is “Tde”; in the data set on A549 [5], “Tde”; with A549 [8], 6.21%; with A549 [9], 7.02%; in the data set on A549 [10], 0.72%; in the data set with A549 [11] it was “Dose-dependent effect”. Also, the Activity in the data set with PC-9 [12] was 5.29%; in the data set on PC-9 [13], 57.2%; in the data set on PC-9 [14], 17.4%; in the data set with NCI-H1975 [15], 9.47%; in the data set on NCI-H1975 [16], 4.92%; in the data set with NCI-H1975 [18], “Dose-dependent effect”. Also, the inhibition entry in the data set on PC-9 [6] and in the data set on A549 [7] was “Dose-dependent effect” throughout. Further, the viability at 10 µM in the data set on NCI-H1975 [17] was 17.1%. For the same molecule, the shift in melting temperature (ΔTm) at DCN1-like protein 1 [19] was 7 °C.
